Test results as given in ChEMBL document CHEMBL5303300, “EUbOPEN Chemogenomics Library - Multiplex” (2023).
“And” between values parts separate entries of the source, which are not always exact repeats. Equal entries are not always repeated.

Columns and labels:
Assay type in all cases: toxicity, cell-based
[1] = test system: U2OS; experiment: Multiplex assay against U2OS; conditions: human, number of replicates 2
Outline: (§1)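 Per cents of healthy-nucleus cells form the tubulin, mitochondrial-mass and membrane-permeability phenotype values. Live cells were stained at seeding with Hoechst33342, BioTracker Green Microtubule Cytoskeleton Dye, MitoTracker Red and Annexin V Alexa Fluor 680. After compound addition they were imaged on a CQ1 microscope at 37°C and 5% CO2, and CellPathfinder machine-learning gating split them into Hoechst high-intensity objects or normal cells, normal cells into healthy, pyknosed or fragmented nuclei, and pyknosed cells into mitotic or apoptotic.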

[2] = test system: HEK-293T; experiment: Multiplex assay against HEK293T; conditions: human, number of replicates 2; outline: as §1
[3] = test system: Fibroblast; experiment: Multiplex assay against human fibroblast; conditions: number of replicates 2; outline: as §1
[4] = 12 h, 1 µM, compound concentration 1 uM
[5] = 12 h, 10 µM, compound concentration 10 uM
[6] = 24 h, 1 µM, compound concentration 1 uM
[7] = 24 h, 10 µM, compound concentration 10 uM
[8] = 48 h, 1 µM, compound concentration 1 uM
[9] = 48 h, 10 µM, compound concentration 10 uM

## CN(C)C/C=C/C(=O)Nc1cc2c(Nc3ccc(F)c(Cl)c3)ncnc2cc1OC[C@@H]1CCCO1
[1]; [4]
  Population Apoptotic (%): 66% and 86%
  Population Healthy Nuclei (%): 40% and 79%
  Population Hoechst High Intensity Objects (%): 0%
  Population Membrane Permeable-Phenotype (%): 27% and 24%
  Population Mitochondria Different-Phenotype (%): 9% and 22%
  Population Mitotic Cells (%): 33% and 13%
  Population Normal (%): 100%
  Population Pyknosed Nuclei (%): 22% and 14%
  Population Tubulin-Different-Phenotype (%): 63% and 53%
[1]; [5]
  Population Apoptotic (%): 76% and 59%
  Population Healthy Nuclei (%): 23% and 66%
  Population Hoechst High Intensity Objects (%): 0%
  Population Membrane Permeable-Phenotype (%): 66% and 25%
  Population Mitochondria Different-Phenotype (%): 50% and 48%
  Population Mitotic Cells (%): 23% and 40%
  Population Normal (%): 100% and 99%
  Population Pyknosed Nuclei (%): 50% and 25%
  Population Tubulin-Different-Phenotype (%): 83% and 97%
[1]; [6]
  Population Apoptotic (%): 71% and 77%
  Population Healthy Nuclei (%): 42% and 74%
  Population Hoechst High Intensity Objects (%): 0%
  Population Membrane Permeable-Phenotype (%): 14% and 18%
  Population Mitochondria Different-Phenotype (%): 21% and 36%
  Population Mitotic Cells (%): 28% and 22%
  Population Normal (%): 100% and 99%
  Population Pyknosed Nuclei (%): 21% and 20%
  Population Tubulin-Different-Phenotype (%): 35% and 48%
[1]; [7]
  Population Apoptotic (%): 85% and 65%
  Population Hoechst High Intensity Objects (%): 0% and 1%
  Population Membrane Permeable-Phenotype (%): 100% and 35%
  Population Mitochondria Different-Phenotype (%): 80% and 70%
  Population Mitotic Cells (%): 14% and 34%
  Population Normal (%): 100% and 98%
  Population Pyknosed Nuclei (%): 46% and 37%
  Population Tubulin-Different-Phenotype (%): 100% and 93%
[1]; [8]
  Population Apoptotic (%): 66% and 88%
  Population Healthy Nuclei (%): 39% and 76%
  Population Hoechst High Intensity Objects (%): 0%
  Population Membrane Permeable-Phenotype (%): 27% and 14%
  Population Mitochondria Different-Phenotype (%): 45% and 26%
  Population Mitotic Cells (%): 33% and 11%
  Population Normal (%): 100%
  Population Pyknosed Nuclei (%): 21% and 18%
  Population Tubulin-Different-Phenotype (%): 63% and 40%
[1]; [9]
  Population Apoptotic (%): 76% and 90%
  Population Hoechst High Intensity Objects (%): 0% and 2%
  Population Membrane Permeable-Phenotype (%): 100% and 50%
  Population Mitochondria Different-Phenotype (%): 100% and 79%
  Population Mitotic Cells (%): 23% and 10%
  Population Normal (%): 100% and 97%
  Population Pyknosed Nuclei (%): 43% and 56%
  Population Tubulin-Different-Phenotype (%): 100% and 89%
[2]; [4]
  Population Apoptotic (%): 39% and 48%
  Population Fragmented Nuclei (%): 3% and 2%
  Population Healthy Nuclei (%): 83% and 85%
  Population Hoechst High Intensity Objects (%): 7% and 8%
  Population Membrane Permeable-Phenotype (%): 4% and 5%
  Population Mitochondria Different-Phenotype (%): 32% and 29%
  Population Mitotic Cells (%): 60% and 51%
  Population Normal (%): 92% and 91%
  Population Pyknosed Nuclei (%): 13% and 12%
  Population Tubulin-Different-Phenotype (%): 94% and 91%
  Total Cell Count: 593 and 650
[2]; [5]
  Population Apoptotic (%): 72% and 76%
  Population Fragmented Nuclei (%): 2% and 4%
  Population Healthy Nuclei (%): 75% and 78%
  Population Hoechst High Intensity Objects (%): 20% and 28%
  Population Membrane Permeable-Phenotype (%): 2% and 4%
  Population Mitochondria Different-Phenotype (%): 73% and 75%
  Population Mitotic Cells (%): 27% and 23%
  Population Normal (%): 79% and 71%
  Population Pyknosed Nuclei (%): 21% and 17%
  Population Tubulin-Different-Phenotype (%): 60% and 66%
  Total Cell Count: 256 and 344
[2]; [6]
  Population Apoptotic (%): 57% and 51%
  Population Fragmented Nuclei (%): 6% and 5%
  Population Healthy Nuclei (%): 87% and 86%
  Population Hoechst High Intensity Objects (%): 8%
  Population Membrane Permeable-Phenotype (%): 4%
  Population Mitochondria Different-Phenotype (%): 21% and 18%
  Population Mitotic Cells (%): 42% and 48%
  Population Normal (%): 91%
  Population Pyknosed Nuclei (%): 6% and 8%
  Population Tubulin-Different-Phenotype (%): 81% and 83%
  Total Cell Count: 811 and 859
[2]; [7]
  Population Apoptotic (%): 89% and 76%
  Population Fragmented Nuclei (%): 3% and 1%
  Population Healthy Nuclei (%): 62% and 73%
  Population Hoechst High Intensity Objects (%): 25% and 29%
  Population Membrane Permeable-Phenotype (%): 7% and 0%
  Population Mitochondria Different-Phenotype (%): 74% and 79%
  Population Mitotic Cells (%): 10% and 23%
  Population Normal (%): 74% and 70%
  Population Pyknosed Nuclei (%): 33% and 24%
  Population Tubulin-Different-Phenotype (%): 60% and 57%
  Total Cell Count: 303 and 369
[2]; [8]
  Population Apoptotic (%): 32% and 29%
  Population Fragmented Nuclei (%): 11% and 10%
  Population Healthy Nuclei (%): 83% and 85%
  Population Hoechst High Intensity Objects (%): 9% and 10%
  Population Membrane Permeable-Phenotype (%): 7% and 5%
  Population Mitochondria Different-Phenotype (%): 5% and 4%
  Population Mitotic Cells (%): 67% and 70%
  Population Normal (%): 90% and 89%
  Population Pyknosed Nuclei (%): 4%
  Population Tubulin-Different-Phenotype (%): 60% and 62%
  Total Cell Count: 1468 and 1438
[2]; [9]
  Population Apoptotic (%): 87% and 89%
  Population Fragmented Nuclei (%): 9% and 8%
  Population Healthy Nuclei (%): 43% and 53%
  Population Hoechst High Intensity Objects (%): 31% and 32%
  Population Membrane Permeable-Phenotype (%): 4% and 1%
  Population Mitochondria Different-Phenotype (%): 81% and 83%
  Population Mitotic Cells (%): 12% and 10%
  Population Normal (%): 68% and 67%
  Population Pyknosed Nuclei (%): 47% and 38%
  Population Tubulin-Different-Phenotype (%): 52% and 58%
  Total Cell Count: 355 and 410
[3]; [4]
  Population Apoptotic (%): 31% and 30%
  Population Fragmented Nuclei (%): 16% and 20%
  Population Healthy Nuclei (%): 57% and 60%
  Population Hoechst High Intensity Objects (%): 0%
  Population Membrane Permeable-Phenotype (%): 14% and 13%
  Population Mitochondria Different-Phenotype (%): 0% and 1%
  Population Mitotic Cells (%): 68% and 69%
  Population Normal (%): 99% and 100%
  Population Pyknosed Nuclei (%): 26% and 18%
  Population Tubulin-Different-Phenotype (%): 67% and 54%
  Total Cell Count: 169 and 229
[3]; [5]
  Population Apoptotic (%): 40% and 32%
  Population Fragmented Nuclei (%): 12% and 15%
  Population Healthy Nuclei (%): 41% and 47%
  Population Hoechst High Intensity Objects (%): 1% and 3%
  Population Membrane Permeable-Phenotype (%): 46% and 40%
  Population Mitochondria Different-Phenotype (%): 9% and 11%
  Population Mitotic Cells (%): 59% and 67%
  Population Normal (%): 98% and 96%
  Population Pyknosed Nuclei (%): 46% and 36%
  Population Tubulin-Different-Phenotype (%): 78% and 88%
  Total Cell Count: 181 and 317
[3]; [6]
  Population Apoptotic (%): 50% and 67%
  Population Fragmented Nuclei (%): 14% and 20%
  Population Healthy Nuclei (%): 65% and 66%
  Population Hoechst High Intensity Objects (%): 0%
  Population Membrane Permeable-Phenotype (%): 6% and 8%
  Population Mitochondria Different-Phenotype (%): 2% and 5%
  Population Mitotic Cells (%): 50% and 32%
  Population Normal (%): 99% and 100%
  Population Pyknosed Nuclei (%): 19% and 13%
  Population Tubulin-Different-Phenotype (%): 69% and 51%
  Total Cell Count: 155 and 235
[3]; [7]
  Population Apoptotic (%): 68% and 65%
  Population Fragmented Nuclei (%): 17% and 13%
  Population Healthy Nuclei (%): 27% and 29%
  Population Hoechst High Intensity Objects (%): 2% and 6%
  Population Membrane Permeable-Phenotype (%): 27% and 28%
  Population Mitochondria Different-Phenotype (%): 45% and 47%
  Population Mitotic Cells (%): 31% and 34%
  Population Normal (%): 97% and 93%
  Population Pyknosed Nuclei (%): 54% and 56%
  Population Tubulin-Different-Phenotype (%): 80% and 77%
  Total Cell Count: 147 and 216
[3]; [8]
  Population Apoptotic (%): 72% and 80%
  Population Fragmented Nuclei (%): 15% and 23%
  Population Healthy Nuclei (%): 68% and 64%
  Population Hoechst High Intensity Objects (%): 0% and 1%
  Population Membrane Permeable-Phenotype (%): 5% and 3%
  Population Mitochondria Different-Phenotype (%): 11% and 5%
  Population Mitotic Cells (%): 28% and 20%
  Population Normal (%): 100% and 98%
  Population Pyknosed Nuclei (%): 15% and 11%
  Population Tubulin-Different-Phenotype (%): 55% and 42%
  Total Cell Count: 157 and 217
[3]; [9]
  Population Apoptotic (%): 89% and 84%
  Population Fragmented Nuclei (%): 27% and 18%
  Population Healthy Nuclei (%): 24% and 32%
  Population Hoechst High Intensity Objects (%): 5% and 14%
  Population Membrane Permeable-Phenotype (%): 36% and 40%
  Population Mitochondria Different-Phenotype (%): 50% and 42%
  Population Mitotic Cells (%): 10% and 15%
  Population Normal (%): 94% and 85%
  Population Pyknosed Nuclei (%): 47% and 48%
  Population Tubulin-Different-Phenotype (%): 76%
  Total Cell Count: 128 and 187
